Bioassay records as filed in PubChem.
Rows were chosen to be rich in hits. Some 2.6% of all compounds tested hit in one or more screens of this group.
MITF TRPM1 HTS – activators of MITF-driven TRPM1 promoter reporter, primary screen, cell-based, SK-MEL-5, luciferase, single point. activation, % at 12.5 µM. SK-MEL-5 TRPM1-promoter luciferase, 24 h; % of positive control, neutral wells = 0. 300,000 tested, 0.75% active;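 active = mean activation of at least 80% with every replicate also reaching 80%; inconclusive = mean reaches 80% but some replicate falls short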
XiGFP reactiv – activators of inactive X chromosome reactivation, primary screen, imaging, XiGFP fibroblasts, GFP high-content imaging, set 2; XiGFP mouse fibroblasts, % GFP-positive cells imaging, 3 d; cells co-treated with 5-aza-dC sensitizer; scaled so ellipticine positive control = 100%; activation, % at 7.58 µM; 360,000 tested, 0.055% active;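 active = mean normalized replicate activation at least 10% and every replicate at or above 10%; inconclusive = only one of the two criteria met; inactive = mean below 10% and not all replicates reach 10%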
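Assay system – SV40-immortalized XiGFP fibroblast cells, line 68-5-11 · Buffer or medium – DMEM supplemented with 5-aza-dC as sensitizing agent · Dosing – one concentration, pinned · Benchmarks – positive control ellipticine, 6 µM final · Times – 3 days compound exposure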
Vif imaging – HIV Vif self-association inhibitors, primary screen, imaging, HEK293T, single point | inhibition, % at 7.49 µM | AID 602346, 2012 | HEK293T cells, Vif self-association by quenched fluorescence, 24 h | 340,000 tested, 0.35% active; in the data active = inhibition above about 50%, passing the limit was not always enough; inconclusive = no clear call, values can overlap the other calls; inactive = below about 31%
esBAF inh – Bmi1 luciferase reporter increase in mESCs, primary screen, esBAF inhibitor project, mouse ES cells, Bmi1 luciferase knock-in, single point | 24 h; 100% = twice the neutral-well signal | reporter increase, % at 12.5 µM | 350,000 tested, 2% active; in the data active = activation above about 40%; inconclusive = no clear call, values can overlap the other calls;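 note: a rise in the Bmi1 reporter signal indicates esBAF inhibition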
Wnt bcat act – Wnt/beta-catenin pathway activators, primary screen, cell-based, plate reader, single point | Wnt/beta-catenin reporter cell assay, activator | activation, % at 9.35 µM | 300,000 tested, 1.2% active; in the data active = activation above about 30%, passing the limit was not always enough; inconclusive = no clear call, values can overlap the other calls
Large screens that a line does not name were inactive.

O=C(N=C1N=C2C=CC=CN2Cc2ccccc21)c1ccc(S(=O)(=O)N2CCCC2)cc1	MITF TRPM1 HTS 103, esBAF inh 50, Wnt bcat act 44
CC(C)NC(=O)N(C)C[C@@H]1Oc2ccccc2C(=O)N(C)C[C@@H]1C	none (no result: MITF TRPM1 HTS, Vif imaging, esBAF inh, Wnt bcat act)
CCNC(=O)C[C@H]1CC[C@H]2[C@@H](COC[C@@H](O)CN2S(=O)(=O)c2ccc(Oc3ccccc3)cc2)O1	none (no result: MITF TRPM1 HTS, Vif imaging, Wnt bcat act)
CN(CC(=O)N1CCCCCC1)S(=O)(=O)c1ccc(Br)cc1	none
C[C@@H]1CN([C@H](C)CO)C(=O)c2cc(-c3cccc(C#N)c3)cnc2O[C@@H]1CN(C)C(=O)C1CCC1	none (no result: MITF TRPM1 HTS, Vif imaging, Wnt bcat act)
C[C@@H]1CN([C@@H](C)CO)C(=O)c2cc(NC(=O)Cc3ccccc3)ccc2O[C@@H]1CN(C)C(=O)Nc1cccc2ccccc12	none (no result: MITF TRPM1 HTS, Vif imaging, Wnt bcat act)
O=[N+]([O-])c1ccc(/C=N/N2CCCCC2)cc1	MITF TRPM1 HTS 106, esBAF inh 77
COc1ccc(S(=O)(=O)Nc2ccc3c(c2)C(=O)N([C@H](C)CO)C[C@@H](C)[C@@H](CN(C)C(=O)NC(C)C)O3)cc1	none (no result: MITF TRPM1 HTS, Vif imaging, Wnt bcat act)
CN(C)S(=O)(=O)c1cccc(NC(=O)c2ccc(S(=O)(=O)N3CCCCC3)cc2)c1	none
O=C(CCN1C(=O)c2cccc3cccc(c23)C1=O)N1CCOCC1	MITF TRPM1 HTS 83, esBAF inh 53
CCCN1CCC(=O)N([C@H](CSc2ccccc2)CC(C)C)CC1	MITF TRPM1 HTS 93
COc1ccc(-c2nnc(-c3ccccc3O)o2)cc1	Wnt bcat act 44.4
CCN(CC)CCCN1CC(O)=C(c2nc3ccccc3s2)C1=N	none (no result: XiGFP reactiv, Vif imaging, esBAF inh, Wnt bcat act)
CCCOc1ccc(C(=O)Nc2ccc(C)cc2[N+](=O)[O-])cc1	none (no result: XiGFP reactiv, Wnt bcat act)
Cc1nc(N)sc1N=Nc1ccc(Br)cc1	esBAF inh 74.7 (no result: MITF TRPM1 HTS, XiGFP reactiv, Wnt bcat act)
Cc1cc(C(=O)CN2C(=O)C3CC=CCC3C2=O)c(C)n1-c1ccccc1 (configuration not stated)	Wnt bcat act 48 (no result: MITF TRPM1 HTS, XiGFP reactiv)
Cc1ccc(N2C(=O)c3ccccc3NC2(C(=O)O)c2ccccc2)cc1Cl (configuration not stated)	esBAF inh 60, Wnt bcat act 57
Oc1ccccc1C1SC(c2ccccc2O)SC(c2ccccc2O)S1 (configuration not stated)	Vif imaging 60
C[C@H](CO)N1C[C@H](C)[C@H](CN(C)Cc2ccc(Cl)c(Cl)c2)Oc2ccc(NC(=O)CCCCCC(=O)Nc3ccccc3N)cc2CC1=O	none (no result: MITF TRPM1 HTS, Vif imaging, Wnt bcat act)
O=c1c(-c2ccc(O)cc2)coc2cc(O)cc(O)c12	MITF TRPM1 HTS 100, esBAF inh 57, Wnt bcat act 44 (no result: XiGFP reactiv)
COC(=O)C1C(=O)c2c([nH]c(C(=O)OC3CCCCC3)c2C)CC1C (configuration not stated)	MITF TRPM1 HTS 93.9, esBAF inh 63.4, Wnt bcat act inconclusive
COc1ccc2c3c(n(C)c2c1)[C@@H](CO)N(C(=O)Nc1ccc(F)cc1)CC31CCN(Cc2cccnc2)CC1	none (no result: MITF TRPM1 HTS, Vif imaging, esBAF inh, Wnt bcat act)
COc1ccc(S(=O)(=O)Nc2ccc3c(c2)C(=O)N([C@H](C)CO)C[C@@H](C)[C@@H](CN(C)C(=O)Nc2ccccc2)OCCCC[C@@H](C)O3)cc1	none (no result: MITF TRPM1 HTS, Vif imaging, Wnt bcat act)
O=C(CN1CCCCC1)Nc1nc(-c2ccccc2)cs1	esBAF inh 55
CC(C)NC(=O)NC[C@H]1[C@H](c2ccccc2)[C@H](CO)N1C(=O)c1ccccc1	none (no result: MITF TRPM1 HTS, Vif imaging, Wnt bcat act)
Cc1ccc(S(=O)(=O)Nc2ccc3c(c2)C(=O)N([C@H](C)CO)C[C@@H](C)[C@H](CN(C)C(=O)Nc2ccc(F)cc2)OCCCC[C@@H](C)O3)cc1	none (no result: MITF TRPM1 HTS, Vif imaging, Wnt bcat act)
COc1cc(CN2CC3(CCN(C(=O)Nc4cccc(F)c4)CC3)c3c(n(C)c4cc(OC)ccc34)[C@@H]2CO)cc(OC)c1	none (no result: MITF TRPM1 HTS, Vif imaging, esBAF inh, Wnt bcat act)
CCCCc1noc2c1/C(=N\O)CC(c1ccccc1)C2 (configuration not stated)	esBAF inh 59 (no result: XiGFP reactiv)
O=C(Cc1ccccc1F)Nc1ccc(SC(F)F)cc1	MITF TRPM1 HTS 103 (no result: esBAF inh)
COc1ccc(-c2cnc3c(c2)C(=O)N([C@@H](C)CO)C[C@H](C)[C@@H](CN(C)S(=O)(=O)c2ccc(OC)cc2)O3)cc1	none (no result: MITF TRPM1 HTS, Vif imaging, esBAF inh, Wnt bcat act)
COc1ccc(NC(=O)Nc2ccc3c(c2)CC(=O)N([C@@H](C)CO)C[C@@H](C)[C@@H](CN(C)C(=O)Nc2ccc(C(F)(F)F)cc2)O3)cc1	none (no result: MITF TRPM1 HTS, Vif imaging, Wnt bcat act)
CN(C)S(=O)(=O)c1cccc(C(=O)N=C2N=C3C=CC(Cl)=CN3Cc3ccccc32)c1	Wnt bcat act 63 (no result: esBAF inh)
C[C@@H]1CN([C@H](C)CO)C(=O)c2cc(NC(=O)CCN3CCOCC3)ccc2O[C@H]1CN(C)S(=O)(=O)c1ccc(Cl)cc1	none (no result: MITF TRPM1 HTS, Vif imaging, Wnt bcat act)
COc1ccc(-c2coc3cc(OC)cc(OC)c3c2=O)cc1	esBAF inh 63 (no result: XiGFP reactiv)
CCCn1c(CNc2ccc(Br)cc2)nc2ccccc21	esBAF inh 48 (no result: Vif imaging)
O=C(C[C@H]1C[C@@H]2c3cc(NC(=O)Nc4ccc(C(F)(F)F)cc4)ccc3O[C@@H]2[C@H](CO)O1)NCc1ccc2c(c1)OCO2	none (no result: MITF TRPM1 HTS, Vif imaging, Wnt bcat act)
